Compound activity as filed in PubChem BioAssay.
The sample as a whole holds a higher share of hits than the screen did.
KDM4C inh – blocks human GASC-1 (KDM4C) demethylase activity. GST-KDM4C 2-372, H3K9me3 peptide, LANCE TR-FRET. hit rate 0.15% among 96,000. inhibition, % at 12.5 µM. Q9H3R0. AID 720574;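 active = mean replicate inhibition above about 25%, with at least 55% of replicates also reaching it, limit read from the data, passing the limit was not always enough; inconclusive = only one of those two conditions met; inactive = neither condition met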
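reagent = H3K9me3 peptide substrate, Fe(II), 2-oxoglutarate | system = GST-tagged GASC-1 (JMJD2C) catalytic fragment, aa 2-372 | amount = enzyme final amount 10 nM | read-out = Fall in 671/618 emission ratio as inhibition | medium = HEPES buffer, pH 7.5, plus ascorbate | schedule = 30 min reaction, 60 min detection, RT | measured by = LANCE TR-FRET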
T cruzi growth-1 – blocks T. cruzi growth in NIH3T3 culture | inhibition, % at 8.34 µM | AID 624255 | hit rate 5.9% among 77,000 | T. cruzi beta-gal in NIH3T3, GalScreen luminescence, 90 h;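 active = mean inhibition above about 93%, with at least 55% of replicates each passing it, limit read from the data, passing the limit was not always enough; inconclusive = only one of those two conditions holds; inactive = neither condition holds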
IDH1 mut inh – IDH1 R132H (human) inhibition. O75874. hit rate 0.18% among 70,000. inhibition, % at 10 µM. IDH1 R132H reductase, diaphorase/resazurin fluorescence, 60 min; in the data active = inhibition above about 34%; inconclusive = no clear call, values can overlap the other calls; inactive = below about 11%;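 also: 0% = DMSO and 100% = no enzyme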
Target sequence (O75874 whole entry R132H): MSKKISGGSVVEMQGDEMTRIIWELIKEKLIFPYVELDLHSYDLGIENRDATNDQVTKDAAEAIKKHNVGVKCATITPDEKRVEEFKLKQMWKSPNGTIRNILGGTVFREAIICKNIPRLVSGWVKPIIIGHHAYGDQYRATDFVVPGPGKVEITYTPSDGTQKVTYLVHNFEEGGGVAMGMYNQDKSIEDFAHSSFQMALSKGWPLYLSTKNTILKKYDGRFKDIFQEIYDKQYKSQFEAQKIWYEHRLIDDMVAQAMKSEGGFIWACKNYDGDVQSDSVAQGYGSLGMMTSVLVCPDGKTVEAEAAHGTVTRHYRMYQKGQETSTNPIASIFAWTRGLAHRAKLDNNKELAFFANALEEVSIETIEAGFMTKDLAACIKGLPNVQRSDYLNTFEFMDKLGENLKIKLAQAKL
T cruzi growth-2 – blocks T. cruzi growth in NIH3T3 host cells. inhibition, % at 8.35 µM. hit rate 72% among 5,600. T. cruzi beta-gal in NIH3T3, GalScreen luminescence, 90 h. shares compounds with T cruzi growth-1. AID 651739;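 active = mean replicate inhibition above about 95% and at least 55% of replicates individually reaching it, limit read from the data; inconclusive = only one of the two criteria is met; inactive = neither criterion is met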
T cruzi growth-3 – inhibitors of T. cruzi proliferation | T. cruzi beta-gal in NIH3T3, GalScreen luminescence, 90 h | hit rate 21% among 5,600 | inhibition, % at 2.09 µM | AID 651740 | shares compounds with T cruzi growth-1;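 active = mean inhibition above about 95%, with at least 55% of replicates also reaching it, limit read from the data; inconclusive = meets just one of the two conditions; inactive = meets neither condition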;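 also: plate controls were neutral control median for no effect and positive control median for full effect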
3T3 cytotox – kills mouse NIH/3T3 fibroblasts; shares compounds with T cruzi growth-1; AID 651742; NIH/3T3 viability, CellTiter-Glo ATP luminescence, 90 h; hit rate 14% among 5,600; cytotoxicity (signal decrease), % at 8.35 µM;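 active = mean signal decrease across replicates above about 35% based on untreated-well scatter, with enough replicates individually passing, limit read from the data; inconclusive = no rule stated though some were filed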;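 also: 0% = median of neutral control wells and 100% = median of positive control wells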
3T3 cytotox 2 – NIH/3T3 (mouse) viability loss. hit rate 56% among 5,600. NIH/3T3 viability, CellTiter-Glo ATP luminescence, 90 h. AID 651744. shares compounds with T cruzi growth-1. inhibition, % at 24.9 µM;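 active = mean loss of cell viability signal at or above a set limit, and enough replicates individually reaching it; inconclusive = meets only the mean limit or only the replicate share; inactive = meets neither condition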;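 also: 0% = median of neutral control wells and 100% = median of positive control wells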
* marks the source's active call; other numbers are inactive results.

For Cc1ccc(S(=O)(=O)N(C)C[C@@H]2Oc3cc(-c4cccc(F)c4)ccc3S(=O)(=O)N([C@H](C)CO)C[C@@H]2C)cc1 the results were KDM4C inh 0, T cruzi growth-1 127*, T cruzi growth-2 105*, T cruzi growth-3 inconclusive, 3T3 cytotox inconclusive and 3T3 cytotox 2 43*.
Cc1ccc(-c2ccc3c(c2)O[C@@H](CN(C)C(=O)C2CCCCC2)[C@@H](C)CN([C@@H](C)CO)S3(=O)=O)cc1 was read as KDM4C inh -3, T cruzi growth-1 125*, IDH1 mut inh -2, T cruzi growth-2 100*, T cruzi growth-3 93, 3T3 cytotox 22 and 3T3 cytotox 2 106*.
Screening COCCOC(=O)N1C(=O)[C@@]2(c3cc(C#CCC(C(=O)OC)C(=O)OC)ccc31)[C@H](C(=O)N1CCc3cc(OC)c(OC)cc3C1)[C@H]1C(=O)O[C@H](c3ccccc3)[C@H](c3ccccc3)N1[C@@H]2c1ccccc1OCCO returned IDH1 mut inh 0.
Screening C[C@@H]1CCCCO[C@@H](CN(C)Cc2ccc(C(=O)O)cc2)[C@H](C)CN([C@H](C)CO)C(=O)c2cc(NC(=O)C3CCCCC3)ccc2O1 returned KDM4C inh 0, T cruzi growth-1 -5 and IDH1 mut inh -3.
`O=C(O)CCCCCC(=O)N/N=C/c1cccnc1Br` gave IDH1 mut inh 0.
`C/C=C/c1cnc2c(c1)C(=O)N([C@H](C)CO)C[C@H](C)[C@H](CN(C)Cc1ccccc1F)O2` gave KDM4C inh -3 and IDH1 mut inh 0.
For CCOC(=O)CCCSc1nc2c(c(C(F)(F)F)c1C#N)CC(C)CC2 (stereo not given) the results were IDH1 mut inh 0.
For CNC[C@H]1OCCCC[C@H](C)Oc2ccc(NS(C)(=O)=O)cc2C(=O)N([C@@H](C)CO)C[C@@H]1C the results were KDM4C inh -2, T cruzi growth-1 101*, IDH1 mut inh 5, T cruzi growth-2 -26, T cruzi growth-3 -5, 3T3 cytotox -15 and 3T3 cytotox 2 -25.
Screening C[C@@H]1CN([C@@H](C)CO)S(=O)(=O)c2ccc(C#CC3CCCCC3)cc2O[C@H]1CN(C)C returned KDM4C inh -1, T cruzi growth-1 118*, IDH1 mut inh 0, T cruzi growth-2 104*, T cruzi growth-3 101*, 3T3 cytotox 38* and 3T3 cytotox 2 104*.
CCCN(C)C[C@@H]1Oc2cc(C#Cc3ccccc3)ccc2S(=O)(=O)N([C@@H](C)CO)C[C@@H]1C was read as KDM4C inh -5, T cruzi growth-1 111*, IDH1 mut inh -1, T cruzi growth-2 113*, T cruzi growth-3 72, 3T3 cytotox 4 and 3T3 cytotox 2 104*.
Screening Cc1ccc(S(=O)(=O)N2CC[C@@H]3[C@H]2c2cc(C4=CCCCC4)ccc2N(C)[C@H]3CO)cc1 returned KDM4C inh 0 and T cruzi growth-1 82.
`COc1cccc(-c2ccc3c(c2)O[C@@H](CN(C)C(=O)C2CCC2)[C@@H](C)CN([C@@H](C)CO)S3(=O)=O)c1` gave KDM4C inh -2 and T cruzi growth-1 93.
Screening CCCC#Cc1ccc([C@@H]2[C@H](CO)N3CCCCN(C(=O)NC4CCCC4)C[C@@H]23)cc1 returned KDM4C inh -3, T cruzi growth-1 inconclusive, T cruzi growth-2 109*, T cruzi growth-3 89, 3T3 cytotox 14 and 3T3 cytotox 2 103*.
For OC[C@@H]1[C@@H](c2ccc(-c3ccccc3F)cc2)[C@@H]2CN(Cc3ccncc3)CCCCN12 the results were KDM4C inh 3 and T cruzi growth-1 75.
For Cc1ccccc1S(=O)(=O)N1CCCCN2[C@H](CO)[C@H](c3ccc(-c4cccc(F)c4)cc3)[C@@H]2C1 the results were KDM4C inh -2 and T cruzi growth-1 81.
COc1cccc(NC(=O)N(C)C[C@@H]2Oc3ncc(C#Cc4ccc(F)cc4)cc3C(=O)N([C@H](C)CO)C[C@H]2C)c1 was read as KDM4C inh -1, T cruzi growth-1 117*, IDH1 mut inh 0, T cruzi growth-2 108*, T cruzi growth-3 102*, 3T3 cytotox 5 and 3T3 cytotox 2 14.
For C[C@@H]1CCCCO[C@@H](CN(C)S(=O)(=O)c2ccc(F)cc2)[C@H](C)CN([C@@H](C)CO)C(=O)c2cc(NC(=O)Nc3ccc4c(c3)OCO4)ccc2O1 the results were KDM4C inh 0 and T cruzi growth-1 24.
C[C@@H]1CN([C@@H](C)CO)C(=O)c2cc(NC(=O)Nc3ccc(C(F)(F)F)cc3)ccc2O[C@@H](C)CCCCO[C@H]1CN(C)S(=O)(=O)c1cccs1 was read as KDM4C inh 0, T cruzi growth-1 100*, T cruzi growth-2 105*, T cruzi growth-3 112*, 3T3 cytotox 25 and 3T3 cytotox 2 16.
For C[C@@H]1CCCCO[C@H](CN(C)C(=O)Nc2cccc3ccccc23)[C@H](C)CN([C@H](C)CO)C(=O)c2cc(NS(=O)(=O)c3ccc(Cl)cc3)ccc2O1 the results were KDM4C inh -2, T cruzi growth-1 105*, IDH1 mut inh -1, T cruzi growth-2 108*, T cruzi growth-3 113*, 3T3 cytotox 9 and 3T3 cytotox 2 -1.
For Cc1ccc(OCC(=O)Nc2ccc(Cl)cc2C(=O)O)cc1C the results were IDH1 mut inh -1.
COc1ccc(NC(=O)N(C)C[C@@H]2Oc3cc(-c4cccc(C(=O)N(C)C)c4)ccc3S(=O)(=O)N([C@H](C)CO)C[C@@H]2C)cc1 was read as KDM4C inh 1 and IDH1 mut inh 0.
`CNC(=O)C[C@@H]1CC[C@H]2[C@@H](COC[C@@H](O)CN2Cc2ccccc2F)O1` gave KDM4C inh -1.
Screening C[C@@H]1CN([C@H](C)CO)S(=O)(=O)c2ccc(C#C[C@@H](C)O)cc2O[C@H]1CN(C)Cc1cccnc1 returned T cruzi growth-1 88 and IDH1 mut inh 7.
Screening C[C@H](CO)N1C[C@H](C)[C@H](CN(C)C(=O)Nc2cc(F)ccc2F)Oc2cc(C#CC3CCCC3)ccc2S1(=O)=O returned KDM4C inh -1 and IDH1 mut inh 0.
For N=C1C(c2nc3ccccc3s2)=C(O)CN1CCCN1CCOCC1 the results were IDH1 mut inh 0.
`C[C@@H]1CCCCO[C@H](CN(C)C(=O)Nc2ccc(C(F)(F)F)cc2)[C@H](C)CN([C@@H](C)CO)C(=O)c2cc(NC(=O)Nc3ccc(F)cc3)ccc2O1` gave KDM4C inh 2, T cruzi growth-1 111*, T cruzi growth-2 106*, T cruzi growth-3 118*, 3T3 cytotox -8 and 3T3 cytotox 2 13.
Cc1cc(C(=O)CSc2ncn[nH]2)c(C)n1-c1cc(Cl)ccc1Cl was read as IDH1 mut inh 3.
For Cc1cc(Cl)ccc1OCC(=O)Nc1cc(Cl)ccc1C(=O)O the results were IDH1 mut inh -1.
